Data set [1] addresses T1, Nuclear receptor subfamily 1 group D member 1 (Homo sapiens, UniProt P20393).
T1 sequence (P20393 whole entry): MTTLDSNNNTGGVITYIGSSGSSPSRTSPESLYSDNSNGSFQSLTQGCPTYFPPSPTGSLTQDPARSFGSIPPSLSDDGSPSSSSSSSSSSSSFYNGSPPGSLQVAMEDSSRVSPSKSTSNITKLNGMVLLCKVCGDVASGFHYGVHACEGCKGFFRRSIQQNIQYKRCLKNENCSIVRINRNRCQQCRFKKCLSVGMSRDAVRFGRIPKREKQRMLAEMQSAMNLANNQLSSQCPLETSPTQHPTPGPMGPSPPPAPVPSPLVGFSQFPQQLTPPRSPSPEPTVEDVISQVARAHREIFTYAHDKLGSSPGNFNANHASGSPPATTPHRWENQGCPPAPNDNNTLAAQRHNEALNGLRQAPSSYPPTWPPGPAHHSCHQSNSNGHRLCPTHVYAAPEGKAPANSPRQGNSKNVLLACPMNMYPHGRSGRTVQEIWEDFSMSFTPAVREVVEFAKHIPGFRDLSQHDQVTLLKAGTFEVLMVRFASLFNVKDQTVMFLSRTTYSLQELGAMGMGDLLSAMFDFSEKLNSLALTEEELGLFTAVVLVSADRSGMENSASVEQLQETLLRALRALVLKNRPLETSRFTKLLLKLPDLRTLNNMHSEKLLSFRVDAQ
Nature of the data set: Agonist activity at Rev-erbalpha assessed as repression of transcription by luciferase-reporter gene assay. Type of data set: functional. The method in brief:
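Cells co-transfected with a full-length Rev-erbα expression plasmid and a luciferase reporter driven by the Bmal1 promoter; repression of Bmal1 transcription read by luciferase. Compounds first tested at 1 μM and 10 μM, value given as fold change versus DMSO control at 10 μM (1.0 = no repression). Active compounds then titrated in an eleven-point dose response to give EC50.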

Data set [2] addresses T2, Nuclear receptor subfamily 1 group D member 1 (Homo sapiens) (UniProt P20393).
T2 sequence (whole entry): T1 sequence (P20393 whole entry)
Nature of the data set: Agonist activity at Rev-erbalpha assessed as repression of transcription at 10 uM by luciferase-reporter gene assay relative to control. In kind it is functional. The method in brief:
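Cells co-transfected with a full-length Rev-erbα expression plasmid and a luciferase reporter driven by the Bmal1 promoter. Compounds were screened at 1 μM and 10 μM for repression of Bmal1-driven transcription. The value is the fold change in luciferase signal relative to the DMSO control at 10 μM compound, where 1.0 means no repression.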

The subject of data set [3] is Rattus norvegicus. Nature of the data set: Oral bioavailability in Sprague-Dawley rat at 2 mg/kg by LC-MS/MS analysis. Type of data set: ADME, organism-based. As to conditions: in vivo. The method in brief: (§1)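 Male/female unspecified Sprague-Dawley rats, n = 3; single 1 mg/kg i.v. dose and 2 mg/kg oral gavage dose. Blood sampled at 5, 15, 30 min, 1, 2, 4, 6, 8 h into EDTA tubes, plasma by centrifugation, proteins precipitated with acetonitrile, drug measured by LC-MS/MS. Noncompartmental analysis gave t1/2, clearance, Vd, AUC, Cmax and oral bioavailability.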

Data set [4] can be described thus: Half life in Sprague-Dawley rat at 1 mg/kg, iv and 2 mg/kg, po by LC-MS/MS analysis. As to conditions: in vivo. In kind it is ADME, organism-based. The method in brief: as §1
Data set [5] has as its system Rattus norvegicus. Nature of the data set: Volume of distribution in Sprague-Dawley rat at 1 mg/kg, iv and 2 mg/kg, po by LC-MS/MS analysis. In kind it is ADME, organism-based. The note with it: in vivo. The method in brief: as §1
Data set [6] deals with T1, Nuclear receptor subfamily 1 group D member 1. Nature of the data set: Agonist activity at Rev-erbalpha assessed as NCoR recruitment by FRET assay. Type of data set: functional.
The test system of data set [7] is Brain. As to the kind of experiment: Brain penetration in C57Bl6 mouse at 10 mg/kg, ip after 2 hrs by LC-MS/MS analysis. In kind it is ADME, organism-based. Set-up: dose 10 mg/kg, route intraperitoneal. The note with it: in vivo. The method in brief:
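C57Bl6 mice (n = 3), single 10 mg/kg intraperitoneal dose; blood and brain collected at 2 h, plasma frozen at −80°C. Plasma and brain mixed with acetonitrile (1:5 v:v or w:v), brain probe-sonicated, drug measured by LC-MS/MS against plasma or blank-brain-matrix standards; brain penetration as brain/plasma level percentage.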

In the case of `COc1ccc(OCC2Cc3ccccc3CN2C(=O)c2cccc3ccccc23)cc1OC` (stereo unspecified), the 50% effective concentration (EC50) (commonly the concentration needed to bring the measured effect to its halfway point) in data set [1] was 0.33 µM. In addition, the fold change (FC) in data set [2] is 0.55. As to `O=C(c1cccc2ccccc12)N1Cc2ccccc2CC1COCc1ccccc1` (stereo unspecified), in data set [1], the EC50 is 0.65 µM. For the same compound, the F in data set [3] is listed as 0%. Moreover, the half-life (as a rule, the time in which the quantity being followed falls by half) in data set [4] is 1.9 h. Moreover, the Vd in data set [5] worked out at 3.8 L/kg. Besides, the fold change (FC) in data set [2] turned out to be 0.41. Regarding `O=C(NCC1Cc2ccccc2CN1C(=O)c1cccc2ccccc12)OCc1ccccc1` (stereo unspecified), the fold change (FC) in data set [2] is 0.53. Take `COc1ccc(OCC2Cc3ccccc3CN2C(=O)c2cccc3ccccc23)cc1` (stereo unspecified): in data set [1], the EC50 was found to be 0.12 µM. Also, the fold change (FC) in data set [2] was found to be 0.38. On to `CCOC(=O)C1Cc2ccccc2CN1Cc1ccc([N+](=O)[O-])o1` (stereo unspecified), for which, in data set [2], the fold change (FC) was found to be 0.9. Still for that read-out and setting: the value for `CCOC(=O)C1Cc2ccccc2CN1C(=O)Oc1ccc(Cl)cc1` (stereo unspecified) was 1.3.

`CCOC(=O)C1Cc2ccccc2CN1C(=O)c1cccc2oc(C)cc12` (stereo unspecified): the EC50 in data set [1] is over 3 µM. The fold change (FC) in data set [2] was 0.51. The corresponding values for `CCOC(=O)C1Cc2ccccc2CN1S(=O)(=O)c1ccc(C)cc1` (stereo unspecified) are 1.1 µM and 0.51. Take `O=C(Nc1ccccc1)C1Cc2ccccc2CN1C(=O)c1cccc2ccccc12` (stereo unspecified): the fold change (FC) in data set [2] was 0.59.

For the compound `O=C(c1cccc2ccccc12)N1Cc2ccccc2CC1CO` (stereo unspecified), the fold change (FC) in data set [2] was 0.71. The same measure, in the same setting: the result for `CCOC(=O)C1Cc2ccccc2CN1C(=O)Oc1cccc(C(F)(F)F)c1` (stereo unspecified) reads 1. Take `O=C(c1cccc2ccccc12)N1Cc2ccccc2CC1COc1cccc2ccccc12` (stereo unspecified): the EC50 in data set [1] is 1.2 µM. In addition, in data set [2], the fold change (FC) worked out at 0.41. `CC(=O)OCC1Cc2ccccc2CN1C(=O)c1cccc2ccccc12` (stereo unspecified): the fold change (FC) in data set [2] was 0.65.

`O=C(c1cccc2ccccc12)N1Cc2ccccc2CC1COc1ccc(-c2ccccc2)cc1` (stereo unspecified): the EC50 in data set [1] was determined as 0.65 µM. In data set [2], the fold change (FC) is 0.4.

Take `O=C(c1cccc2ccccc12)N1Cc2ccccc2CC1COc1ccccc1` (stereo unspecified): the 50% effective concentration (EC50) in data set [1] was determined as 0.84 µM. The fold change (FC) in data set [2] was 0.37. In the case of `CCOC(=O)C1Cc2ccccc2CN1Cc1cccc2ccccc12` (stereo unspecified), the fold change (FC) in data set [2] was 1.

Consider `NCC1Cc2ccccc2CN1C(=O)c1cccc2ccccc12` (stereo unspecified), for which the fold change (FC) in data set [2] worked out at 0.74. As to `O=C(c1cccc2ccccc12)N1Cc2ccccc2CC1COc1ccc(F)cc1` (stereo unspecified), the EC50 in data set [1] is 0.8 µM. Besides, in data set [2], the fold change (FC) was determined as 0.43. The corresponding values for `CC(C)(C)Oc1ccc(OCC2Cc3ccccc3CN2C(=O)c2cccc3ccccc23)cc1` (stereo unspecified) are 0.14 µM and 0.5. `CCOC(=O)C1Cc2ccccc2CN1C(=O)Oc1ccccc1` (stereo unspecified): the fold change (FC) in data set [2] was determined as 1.

For `CCOC(=O)C1Cc2ccccc2CN1C(=O)Nc1ccccc1` (stereo unspecified), the fold change (FC) in data set [2] was determined as 1.5. On to `CC(C)(C)OC(=O)CN(Cc1ccc(Cl)cc1)Cc1ccc([N+](=O)[O-])s1` [GSK-4112], for which the EC50 in data set [1] is 2.3 µM; in data set [6] it was 0.4 µM. In data set [3], this compound yielded an F of 0%. Further, the half-life in data set [4] was 0.4 h. The compound further returned a Vd in data set [5] of 9.9 L/kg. Moreover, the fold change (FC) in data set [2] came out at 0.82. Also, the Drug uptake in data set [7] stood at 140%. As to `CCOC(=O)C1Cc2ccccc2CN1C(=O)c1ccno1` (stereo unspecified), the fold change (FC) in data set [2] is 1.

Take `COc1ccccc1OCC1Cc2ccccc2CN1C(=O)c1cccc2ccccc12` (stereo unspecified): in data set [1], the EC50 is 2 µM. Besides, the fold change (FC) in data set [2] was 0.4. On to `CCOC(=O)C1Cc2ccccc2CN1C(=O)C1COc2ccccc2O1` (stereo unspecified), for which, in data set [2], the fold change (FC) was 0.81. Still for that read-out and setting: the result for `CCOC(=O)C1Cc2ccccc2CN1C(=O)c1cccc(Br)c1` (stereo unspecified) reads 0.97. Regarding `O=C(c1cccc2ccccc12)N1Cc2ccccc2CC1COc1ccc(OC(F)(F)F)cc1` (stereo unspecified), the half-maximal effective concentration (EC50) in data set [1] was 0.6 µM. Also, in data set [2], the fold change (FC) is 0.4. The corresponding values for `COc1cccc(OCC2Cc3ccccc3CN2C(=O)c2cccc3ccccc23)c1` (stereo unspecified) are 0.62 µM and 0.45. Regarding `CCOC(=O)C1Cc2ccccc2CN1S(=O)(=O)c1cccc(Br)c1` (stereo unspecified), the fold change (FC) in data set [2] turned out to be 0.75. On the same count and under the same terms, the result for `CCOC(=O)C1Cc2ccccc2CN1C(=O)C1CCCc2ccccc21` (stereo unspecified) reads 0.73; that for `CCOC(=O)C1Cc2ccccc2CN1Cc1nc2ccccc2s1` (stereo unspecified), 0.95. Take `CCOC(=O)C1Cc2ccccc2CN1C(=O)c1cccc2c1CCCC2` (stereo unspecified): in data set [1], the EC50 is 2.1 µM. Moreover, in data set [2], the fold change (FC) was determined as 0.53. Turning to `O=C(c1cccc2ccccc12)N1Cc2ccccc2CC1CNS(=O)(=O)c1ccccc1` (stereo unspecified), the fold change (FC) in data set [2] is 0.4. Consider `CCOC(=O)C1Cc2ccccc2CN1Cc1ccc(C(F)(F)F)nc1` (stereo unspecified), for which, in data set [2], the fold change (FC) worked out at 1. As for `NC(=O)C1Cc2ccccc2CN1C(=O)c1cccc2ccccc12` (stereo unspecified), the fold change (FC) in data set [2] is 0.61. On to `CCOC(=O)C1Cc2ccccc2CN1C(=O)c1ccccc1` (stereo unspecified), for which the fold change (FC) in data set [2] was determined as 0.97. On to `CCOC(=O)C1Cc2ccccc2CN1Cc1ccc([N+](=O)[O-])s1` (stereo unspecified), for which the fold change (FC) in data set [2] came out at 0.78. In the case of `CCCOc1ccc(OCC2Cc3ccccc3CN2C(=O)c2cccc3ccccc23)cc1` (stereo unspecified), in data set [1], the EC50 turned out to be 0.077 µM. In data set [2], the fold change (FC) turned out to be 0.45. Take `CCOc1ccc(OCC2Cc3ccccc3CN2C(=O)c2cccc3ccccc23)cc1` (stereo unspecified): the EC50 in data set [1] was determined as 0.097 µM. The fold change (FC) in data set [2] came to 0.35. As to `O=C(c1cccc2ccccc12)N1Cc2ccccc2CC1COc1ccc(F)cc1F` (stereo unspecified), the EC50 in data set [1] is 0.71 µM. In addition, the fold change (FC) in data set [2] turned out to be 0.45. Consider `O=C(c1cccc2ccccc12)N1Cc2ccccc2CC1COc1ccc(-n2cncn2)cc1` (stereo unspecified), for which the EC50 in data set [1] is 0.12 µM. Also, in data set [2], the fold change (FC) stood at 0.35. Consider `CCOC(=O)C1Cc2ccccc2CN1Cc1ccc(C(=O)O)s1` (stereo unspecified), for which, in data set [2], the fold change (FC) is 1. With `CCOC(=O)C1Cc2ccccc2CN1S(=O)(=O)c1cccc2ccccc12` (stereo unspecified), the EC50 in data set [1] amounted to 1.7 µM. For the same compound, in data set [2], the fold change (FC) was determined as 0.5. With `CCOC(=O)C1Cc2ccccc2CN1C(=O)Nc1cccc2ccccc12` (stereo unspecified), in data set [2], the fold change (FC) worked out at 1.

In the case of `CCOC(=O)C1Cc2ccccc2CN1C(=O)c1cccc2ccccc12` (stereo unspecified), in data set [1], the EC50 was found to be 2.5 µM. In data set [2], the fold change (FC) turned out to be 0.41. Consider `O=C(c1cccc2ccccc12)N1Cc2ccccc2CC1CNCc1ccccc1` (stereo unspecified), for which, in data set [1], the 50% effective concentration (EC50) was over 3 µM. The compound also showed a F in data set [3] of 0%. The compound further gave a half-life in data set [4] of 1.7 h. Also, in data set [5], the Vd amounted to 3.8 L/kg. For the same compound, the fold change (FC) in data set [2] was found to be 0.43.

On to `CCOC(=O)C1Cc2ccccc2CN1C(=O)c1ccccc1Cl` (stereo unspecified), for which, in data set [2], the fold change (FC) turned out to be 0.78. Still for that read-out and setting: the result for `CCOC(=O)C1Cc2ccccc2CN1C(=O)c1cccc2cccnc12` (stereo unspecified) reads 0.64. As for `O=C(NCc1ccccc1)C1Cc2ccccc2CN1C(=O)c1cccc2ccccc12` (stereo unspecified), the EC50 in data set [1] was over 3 µM. In addition, the fold change (FC) in data set [2] is 0.55.

With `CN(C)c1cccc(OCC2Cc3ccccc3CN2C(=O)c2cccc3ccccc23)c1` (stereo unspecified), the EC50 in data set [1] was found to be 0.78 µM. Also, in data set [2], the fold change (FC) came out at 0.3.

As for `O=C(O)C1Cc2ccccc2CN1C(=O)c1cccc2ccccc12` (stereo unspecified), the fold change (FC) in data set [2] turned out to be 0.67.

The record behind these values is ChEMBL document CHEMBL2029304, “Synthesis and SAR of tetrahydroisoquinolines as Rev-erbα agonists” (Bioorg Med Chem Lett, 2012).
